Screens: PubChem BioAssay, several laboratories
Most compounds without a hit are left out; they make up all but 3.7% or so of the library.
GASC-1 inh = human JMJD2C demethylase inhibition | Q9H3R0 | GST-JMJD2C(1-420) H3K9me3 demethylation, DELFIA europium | inhibition, % at 2.35 µM | 330,000 tested, 0.069% active | AID 2099;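 active = more than half of a compound's replicate wells show inhibition beyond 50%, single wells judged on their own value; inconclusive = some, but no more than half, of replicates pass 50% inhibition; inactive = no replicate passes 50% inhibition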;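 note: signal counts dimethyl H3K9 product captured on neutravidin plate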
FXN GAA850 act = increases GAA850 frataxin promoter reporter activity; HEK293 lucGAA850 FXN promoter luciferase reporter, 24 h; percent of 10 µM SAHA response; activation, % at 6 µM; 360,000 tested, 0.56% active; AID 540364;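 active = activation above the average of all compounds screened plus 3 SD, cutoff fixed separately per campaign, cut at about 7.5% in these data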
AHR act = activators of human aryl hydrocarbon receptor; AHR-responsive luciferase reporter cells, luminescence; activation, % at 5 µM; 320,000 tested, 2.5% active; AID 2796; in the data active = activation above about 47%
SR-BI DiI-HDL act = activators of SR-BI mediated HDL lipid uptake; 320,000 tested, 0.096% active; AID 504775; activation, % at 12.5 µM; CHO ldlA[mSR-BI] cells, DiI-HDL uptake fluorescence, 3 h; 100 = double the neutral-control signal;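 active = mean replicate activation of at least 60% and every replicate at or above 60%; inconclusive = mean or all-replicate condition met, but not both; inactive = mean below 60% and not all replicates reaching 60%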
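System: CHO ldlA[mSR-BI] cells / Medium: HEPES-buffered (25 mM, pH 7.4) F12 plus 0.5% BSA / Probe or stimulus: labelled HDL, 10 µg/mL / Doses: single compound concentration, delivered by pin transfer / Schedule: 3 h, 37 °C / Measured by: DiI fluorescence, bottom read / Measure: cell-associated DiI fluorescence as measure of HDL uptake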
SR-BI DiI inh = mouse SR-BI HDL lipid transfer inhibition | inhibition, % at 12.5 µM | ldlA[mSR-BI] CHO cells, DiI-HDL uptake fluorescence, 3 h | Q61009 | 320,000 tested, 0.96% active | AID 488896;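 active = mean replicate inhibition of at least 70% and a set share of replicates each scoring 70 or more; inconclusive = meets just one of the two criteria; inactive = fails both criteria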
Each line names hits and unclear results; the compound was inactive in the other large screens.

O=C(OCCOc1cccc(Cl)c1)C1CCN(S(=O)(=O)c2ccccc2)CC1	none
Cc1sc2c(c1C)C(=O)NC(c1cccc(O)c1)N2 (stereo not drawn)	AHR act 54.9 (no result: FXN GAA850 act, SR-BI DiI-HDL act, SR-BI DiI inh)
CN(CCn1ccnc1)Cc1cn(-c2ccccc2)nc1-c1ccc2c(c1)OCO2	AHR act 54.5
COc1ccccc1NC(=O)Cc1nnc(SCC(=O)NC2CCCCC2C)n1C (stereo not drawn)	none
O=c1c2ccccc2nnn1-c1ccccc1	SR-BI DiI-HDL act 356.3 (no result: GASC-1 inh, AHR act)
CCOc1ccc(C(=O)Nc2nc3ccccc3[nH]2)cc1OCC	SR-BI DiI inh 81
ONC(=NCc1ccccc1)c1ccccc1	none (no result: GASC-1 inh, AHR act)
Cc1nc(Nc2ccncc2)c2oc3ccccc3c2n1	none
CC(=O)Nc1ccc2nc(NC(=O)c3ccc([N+](=O)[O-])o3)sc2c1	AHR act 58
COc1ccccc1-c1nc2ccccc2c(=O)n1NC(=O)c1cccs1	none
CC1(O)c2ccccc2C(=O)N1CCc1ccccc1F (stereo not drawn)	AHR act 76.3
Cc1c(NC(=O)c2cc3nc(-c4ccc(Cl)cc4)cc(C(F)(F)F)n3n2)c(=O)n(-c2ccccc2)n1C	SR-BI DiI inh 70
COc1c2c(c3c(c1OC)c(=O)c1ccccc1n3C)OCO2	none (no result: GASC-1 inh, AHR act)
COc1ccc(NC(=O)c2cccnc2)cc1OCC(C)C	AHR act 51
O=c1c2c3nc4ccccc4nc3n(/N=C/c3ccco3)c2ncn1CCC1=CCCCC1	SR-BI DiI-HDL act 67.3
CSCCC(NC(=O)c1ccccc1)C(=O)N/N=C(\C)Cc1ccccc1 (stereo not drawn)	none (no result: AHR act)
CCCCCCCC(=O)Nc1ccc(C(=O)N/N=C/c2cccc([N+](=O)[O-])c2)cc1	SR-BI DiI inh 87
CC(C)c1ccccc1-n1c(-c2cccnc2)n[nH]c1=S	none
COc1ccc(N/C=C2/Sc3ccccc3NC2=O)cc1	AHR act 55
O=C(NNc1ccc([N+](=O)[O-])cn1)Nc1ccc(N=Nc2ccccc2)cc1	SR-BI DiI inh 100.3 (no result: GASC-1 inh, AHR act)
CC(=O)N1c2ccccc2N2C(c3c(C)c(C)cc(C)c3C)=NON12	none (no result: GASC-1 inh, AHR act)
CC(=O)c1cccc(NC(=O)c2ccc3ccccc3c2)c1	SR-BI DiI inh 72
O=[N+]([O-])C(=C1Nc2ccccc2N1)/C(Cl)=C(/Cl)Br	none
COc1ccccc1CCC(=O)NNC(=O)c1cccs1	none (no result: SR-BI DiI-HDL act, SR-BI DiI inh)
O=C(COc1ncnc2ccccc12)NCC1CCCO1 (stereo not drawn)	none
c1ccc(-c2cc(-c3nnco3)c3ccccc3n2)nc1	AHR act 62.0
COc1ccc2cc(-c3cc(C(=O)OCC(=O)Nc4c(C)n(C)n(-c5ccccc5)c4=O)c4ccccc4n3)ccc2c1	SR-BI DiI inh 76 (no result: AHR act)
Cc1cc2ncn(-c3ncccc3[N+](=O)[O-])c2cc1C	AHR act 47.7
O=C(O)c1cc([N+](=O)[O-])ccc1NCc1cccnc1	none
COc1ccccc1/C=N/NC(=O)c1ccc(CN2C(=O)c3cccc4cccc2c34)cc1	SR-BI DiI inh 89
CCNC(=S)NNC(=O)c1ccncc1	none
CCOC(=O)c1ccc(NS(=O)(=O)c2c(N)[nH]c(=O)[nH]c2=O)cc1	none
O=C(c1ccco1)N1CCN(c2ncnc3c(-c4ccc(Cl)cc4)nsc23)CC1	AHR act 58 (no result: SR-BI DiI-HDL act, SR-BI DiI inh)
O=C(N/N=C/c1ccc([N+](=O)[O-])cc1)c1ccc(COc2ccccc2-c2ccccc2)cc1	SR-BI DiI inh 99.3
NC(=O)C1CCN(C(=O)c2ccc3ccccc3c2)CC1	none (no result: SR-BI DiI-HDL act, SR-BI DiI inh)
Brc1ccc2c(c1)C(c1cccs1)=NNC(c1cccnc1)=N2	AHR act 92
CC(=O)Nc1cccc(NC(=O)c2cc3ccccc3o2)c1	none
CC1=C(C(=O)N(C)C)CC(CC(=O)NCc2cccc3ccccc23)C(=O)N1CCC1=CCCCC1 (stereo not drawn)	none (no result: GASC-1 inh, AHR act, SR-BI DiI-HDL act, SR-BI DiI inh)
COc1ccccc1Nc1nc(-c2sc(NC(=O)c3ccccc3)nc2C)cs1	none
CCOC(=O)c1c(-c2cccs2)csc1NC(=O)CC(C)C	none
C=CCOC(=O)C1=C(C)NC(=S)NC1c1cccs1 (stereo not drawn)	SR-BI DiI inh 77.6
C=CCNc1nc(N)c(C(=C(C#N)C#N)c2ccc(Br)cc2)s1	AHR act 57.2
COc1ccc(NC(=S)NNC(=O)c2cccnc2)cc1OC	none
CCn1cc(Br)c(C(=O)Nc2ccccc2C(=O)OC)n1	none
CCn1nc(NC(=O)c2ccncc2)c2cc3cc(C)ccc3nc21	AHR act 62
COCC(=O)Nc1nnc(SCC(=O)N2C(C)CCCC2C)s1 (stereo not drawn)	none
